Measured values reported in ChEMBL document CHEMBL1135729, “Synthesis and biological evaluation of a new set of pyrazolo[1,5-c]quinazoline-2-carboxylates as novel excitatory amino acid antagonists” (J Med Chem, 2002).

What was measured:
[1] = target: Glutamate receptor ionotropic, kainate (Rattus norvegicus) (UniProt P22756+Q01812+P42260+P42264+Q63273); test: Percent Inhibition of specific [3H]KA binding to Ionotropic glutamate receptor in rat cortical membranes.; format: cell membranes; design: concentration or dose not given beside the values; conditions: Membrane; concentration not given here
Procedure, shortened: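 Membranes resuspended (0.5 mg protein/mL) in 0.05 M Tris-citrate, pH 7.4, preincubated at 37 °C for 30 min, then washed three times in ice-cold buffer. Binding run on ice for 60 min with 5 nM [3H]kainate; nonspecific binding defined with 1 mM glutamate. Separation by GF/C filtration.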

[2] = target: T1, Glutamate receptor ionotropic, AMPA (Rattus norvegicus, UniProt P19490+P19491+P19492+P19493); test: Displacement of [3H]AMPA from Ionotropic glutamate receptor AMPA in rat cortical membranes.; format: cell membranes, Membrane
[3] = target: T2, Glutamate receptor ionotropic, NMDA 1 (Rattus norvegicus, UniProt P35439); test: Inhibition by displacing [3H]-Glycine of N-methyl-D-aspartate glutamate receptor 1 in rat cortical membranes; format: cell membranes, Membrane
[4] = target: Glutamate receptor ionotropic, kainate; test: Inhibition of specific binding […] by displacing [3H]KA, from specific binding sites of Ionotropic glutamate receptor ionotropic kainate in rat cortical membranes; format: cell membranes, Membrane
Procedure, shortened: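 Rat cortical membranes preincubated at 0.5 mg protein/mL in 0.05 M Tris-citrate pH 7.4, 37 °C for 30 min, then washed thrice in ice-cold buffer. Binding on ice for 60 min with 5 nM [3H]kainate, 0.2-0.3 mg protein per assay. Nonspecific binding defined with 1 mM glutamate. Filtration separation.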

[5] = target: T2, Glutamate receptor ionotropic, NMDA 1; test: Displacement of [3H]glycine from N-methyl-D-aspartate glutamate receptor 1 in rat cortical membranes; format: cell membranes, Membrane
[6] = target: Glutamate receptor ionotropic, AMPA (Rattus norvegicus) (UniProt P19491+P19492+P19493+P19490); test: Percent Inhibition by displacing [3H]AMPA from Ionotropic glutamate receptor AMPA specific binding sites in rat cortical membranes; format: cell membranes; design: concentration or dose not given beside the values; conditions: concentration not given here
[7] = target: Glutamate receptor ionotropic, NMDA 1 (Rattus norvegicus) (UniProt P35439); test: (§1) Percent Inhibition by displacing [3H]glycine of N-methyl-D-aspartate glutamate receptor 1 in rat cortical membranes; format: cell membranes; design: concentration or dose not given beside the values; conditions: Membrane; concentration not given here
Glutamate NMDA receptor = test: Inhibition of stimulated [3H](+)-MK-801 binding to N-methyl-D-aspartate glutamate receptor in rat cortical membranes incubated with 10 uM glutamate and 0.1 uM glycine.
[8] = target: T1, Glutamate receptor ionotropic, AMPA; test: Inhibition by displacing [3H]AMPA from Ionotropic glutamate receptor AMPA specific binding sites in rat cortical membranes; format: cell membranes
Mus musculus [9] = organism: Mus musculus; test: Concentration that inhibits by 50% depolarization induced by 5M AMPA; format: functional
Procedure, shortened: (§2)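 Cortical wedge preparation (per Mannaioni et al.). AMPA or NMDA (5 μM) applied for 2 min every 15 min until control peaks were stable, then wedges continuously superfused with antagonist while agonist pulses continued. Afterwards, washout with antagonist-free Krebs and agonist applied every 15 min for 30-60 min to confirm recovery. dc potential between two compartments recorded via Ag/AgCl electrodes. IC50 derived against control peaks; mean ± SEM, n = 4.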

Mus musculus [10] = organism: Mus musculus; test: Concentration that inhibits by 50% depolarization induced by 5M NMDA; format: functional; procedure, shortened: as §2
[11] = target: T2, Glutamate receptor ionotropic, NMDA 1; test: as §1; format: cell membranes, Membrane

CCOC(=O)c1cc2c3cc([N+](=O)[O-])c(Cl)cc3nc(O)n2n1
inhibition [1]: 23%

CCOC(=O)c1cc2c3ccc(Cl)cc3nc(O)n2n1
inhibition [1]: 15%

O=C(O)C1=NN2C(=O)Nc3cc(Cl)c(Cl)cc3C2C1 (stereo not given)
inhibition [1]: 17%
Ki [2]: 2.65 µM
Ki [3]: 0.19 µM

O=C(O)C1=NN2C(=O)Nc3ccccc3C2C1 (stereo not given)
IC50 [4]: 19.5 µM
Ki [2]: 96 µM
Ki [5]: 2 µM

O=C(O)c1cc2n(n1)C(C(=O)O)Nc1cc(Cl)ccc1-2 (stereo not given)
inhibition [1]: 13%
inhibition [6]: 7%
inhibition [7]: 25%

CCOC(=O)c1cc2c3cc([N+](=O)[O-])ccc3nc(O)n2n1
inhibition [1]: 4%
inhibition [6]: 27%
inhibition [7]: 15%

O=C(O)c1cc2c3ccccc3nc(O)n2n1
inhibition [1]: 26%
Ki [2]: 12.4 µM
Ki [5]: 1.41 µM
IC50 (Glutamate NMDA receptor): 10.4 µM

CCOC(=O)c1cc2n(n1)C(C(=O)O)Nc1cc(Cl)ccc1-2 (stereo not given)
inhibition [1]: 1%
inhibition [6]: 6%
inhibition [7]: 5%

O=C(O)c1nc2c(=O)[nH]c3cc(Cl)c(-n4cnnc4)cc3n2n1 [TQX-173]
Ki [3]: 33.5 µM

CCOC(=O)c1cc2c3cc(-n4ccc(C=O)c4)c(Cl)cc3nc(O)n2n1
inhibition [1]: 29%
Ki [8]: 1.4 µM
IC50 (Mus musculus [9]): 1 µM
IC50 (Mus musculus [10]): > 50 µM
Ki [3]: 57 µM

O=C(O)c1cc2c3cc([N+](=O)[O-])c(Cl)cc3[nH]c(=O)n2n1
IC50 [4]: 23 µM
Ki [2]: 0.74 µM
Ki [11]: 1.1 µM

CCOC(=O)c1cc2c3cc(-n4cnnc4)c(Cl)cc3nc(O)n2n1
inhibition [1]: 38%
Ki [2]: 0.87 µM
IC50 (Mus musculus [9]): 1.75 µM
IC50 (Mus musculus [10]): > 50 µM
inhibition [7]: 18%

O=C(O)c1cc2c3cc(-n4cnnc4)c(Cl)cc3[nH]c(=O)n2n1
Ki [2]: 0.14 µM
IC50 (Mus musculus [10]): 20 µM

COC(=O)C1=NN2C(=O)Nc3cc(Cl)ccc3C2C1 (stereo not given)
inhibition [1]: 3%
Ki [2]: 17.3 µM
Ki [5]: 10.6 µM

CCOC(=O)c1cc2c3ccc(Cl)cc3[nH]c(=O)n2n1
Ki [2]: 72 µM
Ki [5]: 26.5 µM

CCOC(=O)c1cc2c3cc(N)ccc3nc(O)n2n1
inhibition [1]: 30%
inhibition [6]: 27%
inhibition [7]: 30%

O=C(O)c1cc2c3cc([N+](=O)[O-])ccc3nc(O)n2n1
inhibition [1]: 24%
Ki [2]: 26 µM
inhibition [7]: 35%

CCOC(=O)c1cc2c3cc(N)c(Cl)cc3nc(O)n2n1
inhibition [1]: 11%
inhibition [6]: 33%
inhibition [7]: 40%

CCOC(=O)c1cc2c3ccccc3nc(O)n2n1
inhibition [1]: 12%

O=C(O)c1cc2c3cc(Cl)c(Cl)cc3[nH]c(=O)n2n1
IC50 [4]: 41 µM
Ki [2]: 2.4 µM
Ki [5]: 0.16 µM

O=C(O)c1cc2c3ccc(Cl)cc3nc(O)n2n1
IC50 [4]: 60 µM
Ki [2]: 2.3 µM
Ki [5]: 0.48 µM

COC(=O)C1=NN2C(=O)Nc3cc(Cl)c(Cl)cc3C2C1 (stereo not given)
inhibition [1]: 9%
Ki [2]: 8.5 µM
Ki [5]: 4 µM

COC(=O)c1cc2c3cc(Cl)c(Cl)cc3nc(O)n2n1
inhibition [1]: 10%
inhibition [6]: 42%
Ki [5]: 1.3 µM

CCOC(=O)c1cc2n(n1)C(C(=O)O)Nc1ccccc1-2 (stereo not given)
inhibition [1]: 0%
inhibition [6]: 12%
inhibition [7]: 15%

CCOC(=O)c1cc2c3ccccc3[nH]c(=O)n2n1
Ki [2]: 42 µM
Ki [5]: 33.3 µM

O=C(O)c1cc2n(n1)C(C(=O)O)Nc1ccccc1-2 (stereo not given)
inhibition [1]: 11%
inhibition [6]: 0%
inhibition [7]: 35%

COC(=O)C1=NN2C(=O)Nc3ccccc3C2C1 (stereo not given)
inhibition [1]: 0%
inhibition [6]: 29%
inhibition [7]: 40%

O=Cc1ccn(-c2cc3c(cc2Cl)nc(O)n2nc(C(=O)O)cc32)c1
IC50 [4]: 5.5 µM
Ki [8]: 0.27 µM
IC50 (Mus musculus [9]): 0.5 µM
IC50 (Mus musculus [10]): 25 µM
Ki [3]: 8.2 µM

CCOC(=O)c1cc2c3cc([N+](=O)[O-])c(Cl)cc3[nH]c(=O)n2n1
Ki [2]: 8.2 µM
Ki [5]: 10.6 µM

O=C(O)C1=NN2C(=O)Nc3cc(Cl)ccc3C2C1 (stereo not given)
inhibition [1]: 20%
Ki [2]: 7.2 µM
Ki [5]: 0.24 µM
